≈ marks a conversion by molar mass, not a printed value.
Legend:
Staphylococcus aureus [1] = experiment: Antibacterial activity against glycopeptide-intermediate/methicillin-resistant Staphylococcus aureus NARSA NRS1 after 18 to 20 hrs by broth microdilution assay
Klebsiella pneumoniae [2] = experiment: Antibacterial activity against multidrug-resistant Klebsiella pneumoniae ATCC 700603 after 18 to 20 hrs by broth microdilution assay; format: functional
In short: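 Strains were grown overnight at 37 °C with shaking in nutrient broth or MHB, diluted 50-fold in MHB and grown 1.5–3 h to mid-log. Compounds were 2-fold serially diluted in MHB at 32 to 0.015 µg/mL final (1% DMSO) with 5×10^5 CFU/mL. […] Two independent experiments of n = 2 (n = 4).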

[3] = Drug localization in peripheral region of methicillin-resistant Staphylococcus aureus subsp. aureus Rosenbach ATCC 43300 at 10 ug/ml after 20 mins by confocal microscopic analysis; format: ADME
In short: (§1)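 MRSA ATCC 43300 was grown overnight in LB broth at 37 °C with gentle shaking, then incubated 20 min at 37 °C with 10 µg/mL fluorescent compound in LB. Cells were fixed in 4% paraformaldehyde for 20 min, wet-mounted on slides and imaged by confocal microscopy.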

Cryptococcus neoformans = experiment: Antifungal activity against Cryptococcus neoformans H99 ATCC 208821 after 18 to 20 hrs by broth microdilution assay; format: functional; conditions: var. grubii H99 ATCC 208821
Acinetobacter baumannii [4] = experiment: Antibacterial activity against Acinetobacter baumannii ATCC 19606 after 18 to 20 hrs by broth microdilution assay; format: functional; conditions: ATCC 19606 = CIP 70.34 = JCM 6841
In short: (§2)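 Bacteria grown overnight at 37 °C with shaking in nutrient broth or Mueller-Hinton broth (MHB). Cultures were diluted 50-fold in MHB and grown 1.5–3 h to mid-log phase, then set at 5×10^5 CFU/mL final. Compounds were 2-fold serially diluted, final 32 to 0.015 µg/mL, 1% DMSO. […] Two independent experiments of n = 2 (n = 4).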

[5] = Drug localization in methicillin-resistant Staphylococcus aureus subsp. aureus Rosenbach ATCC 43300 at 10 ug/ml after 20 mins by confocal microscopic analysis; format: ADME; in short: as §1
Staphylococcus aureus [6] = experiment: Antibacterial activity against vancomycin-resistant Staphylococcus aureus NARSA VRS10 after 18 to 20 hrs by broth microdilution assay
Streptococcus pneumoniae = experiment: microbe, parasite or virus in culture; conditions: ATCC 700677
Pseudomonas aeruginosa [7] = experiment: Antibacterial activity against Pseudomonas aeruginosa ATCC 27853 after 18 to 20 hrs by broth microdilution assay; format: functional; in short: as §2
Candida albicans = experiment: Antifungal activity against Candida albicans ATCC 90028 after 18 to 20 hrs by broth microdilution assay; format: functional
[8] = Cytotoxicity against HEK293 cells after 24 hrs by resazurin dye-based fluorescence analysis; format: cell-based; conditions: human
In short: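 HEK293 cells were seeded at 3000/well in DMEM with 10% FBS and attached for 24 h at 37 °C, 5% CO₂. A compound concentration series was applied for 24 h. Resazurin was added at 10 µM for 2 h and fluorescence read at ex/em 560/590. Results are average percentage of control ± SD of duplicate wells.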

[9] = Drug localization in peripheral region of […] Escherichia coli ATCC 25922 at 10 ug/ml after 20 mins by confocal microscopic analysis; format: ADME
In short: (§3)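 E. coli ATCC 25922 was grown overnight in LB broth at 37 °C with gentle shaking. Cells were exposed to 10 µg/mL fluorescent compound in LB for 20 min at 37 °C. Localisation was imaged by confocal microscopy, including 3D rendering.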

Staphylococcus aureus [10] = experiment: microbe, parasite or virus in culture; conditions: ATCC 43300
Staphylococcus aureus [11] = experiment: Antibacterial activity against glycopeptide-intermediate resistant Staphylococcus aureus NARSA NRS17 after 18 to 20 hrs by broth microdilution assay
Escherichia coli [12] = experiment: Antibacterial activity against Escherichia coli ATCC 25922 after 18 to 20 hrs by broth microdilution assay; format: functional; in short: as §2
[13] = Drug localization in […] Escherichia coli ATCC 25922 at 10 ug/ml after 20 mins by confocal microscopic analysis; format: ADME; in short: as §3
Escherichia coli [14] = experiment: Antibacterial activity against Escherichia coli ATCC 25922 after 20 hrs by micro-broth dilution assay; format: functional; conditions: ATCC 25922, 20 h
Staphylococcus aureus [15] = experiment: Antibacterial activity against methicillin-resistant Staphylococcus aureus ATCC 43300 after 20 hrs by micro-broth dilution assay; format: functional; conditions: ATCC 43300, 20 h
Pseudomonas aeruginosa [16] = experiment: Antibacterial activity against Pseudomonas aeruginosa ATCC 27853 after 20 hrs by micro-broth dilution assay; format: functional; conditions: ATCC 27853, 20 h
Klebsiella pneumoniae [17] = experiment: Antibacterial activity against Klebsiella pneumoniae ATCC 13883 assessed as zone of inhibition at 50 ug/disc after 20 hrs by disk diffusion assay; format: functional; conditions: ATCC 13883, 20 h, read-out: IZ
In short: (§4)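 Disks loaded with 50 µg compound. Isolate suspensions were adjusted to 0.5 McFarland in 0.9% NaCl and swabbed onto nutrient agar plates, with zones of inhibition measured. Controls: 10 µg colistin sulphate disk, 10 µL DMSO, and a plate swabbed with saline from the dispenser.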

Pseudomonas aeruginosa [18] = experiment: Antibacterial activity against Pseudomonas aeruginosa ATCC 27853 assessed as zone of inhibition at 50 ug/disc after 20 hrs by disk diffusion assay; format: functional; conditions: ATCC 27853, 20 h, read-out: IZ; in short: as §4
Staphylococcus aureus [19] = experiment: Antibacterial activity against methicillin-resistant Staphylococcus aureus ATCC 43300 assessed as zone of inhibition at 50 ug/disc after 20 hrs by disk diffusion assay; format: functional; conditions: ATCC 43300, 20 h, read-out: IZ
In short: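 Disk diffusion, 50 µg compound per disk. Bacterial suspensions were adjusted to 0.5 McFarland in 0.9% NaCl and swabbed onto nutrient agar plates. Controls were a 10 µg colistin sulphate disk, 10 µL DMSO, and a plate swabbed with saline from the dispenser.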

Acinetobacter baumannii [20] = experiment: Antibacterial activity against Acinetobacter baumannii ATCC 19606 assessed as zone of inhibition at 50 ug/disc after 20 hrs by disk diffusion assay; format: functional; conditions: ATCC 19606 = CIP 70.34 = JCM 6841, 20 h, read-out: IZ; in short: as §4
Enterococcus faecium = experiment: Antibacterial activity against Enterococcus faecium ATCC 700221 assessed as zone of inhibition at 50 ug/disc after 20 hrs by disk diffusion assay; format: functional; conditions: ATCC 700221, 20 h, read-out: IZ; in short: as §4

Compound | MIC (Staphylococcus aureus [1]) | MIC (Klebsiella pneumoniae [2]) | MIC (Cryptococcus neoformans) | MIC (Acinetobacter baumannii [4]) | MIC (Staphylococcus aureus [6]) | MIC (Streptococcus pneumoniae) | MIC (Pseudomonas aeruginosa [7]) | MIC (Candida albicans) | CC50 at 24 h [8] | MIC (Staphylococcus aureus [10]) | MIC (Staphylococcus aureus [11]) | MIC (Escherichia coli [12]) | Drug uptake [13] | other results
CCCNc1ccc2c3c(cccc13)C(=O)N(CCCCCCCCCCCC1O[C@@H]3[C@@H]4C[C@H]([C@@H]3O1)[C@@H](C(=O)NCCNC(=N)N)[C@@H]4C(=O)NCCNC(=N)N)C2=O.Cl.Cl (some centres undefined) | 4 µg/mL | > 32 µg/mL | 0.25 µg/mL | > 32 µg/mL | 2 µg/mL | 1 µg/mL | > 32 µg/mL | 128 µg/mL | > 50 µg/mL | 1 µg/mL | 4 µg/mL | > 32 µg/mL | Active | Drug uptake [3]: Active; Drug uptake [5]: Active; Drug uptake [9]: Active
CCCN1C(=O)c2cccc3c(N)ccc(c23)C1=O |  |  |  |  |  |  |  |  |  |  |  |  | Active | Drug uptake [5]: Active
CCCCCCCCCCCCCCCC1O[C@@H]2[C@@H]3C[C@H]([C@@H]2O1)[C@@H](C(=O)NCCNC(=N)NCc1ccccc1)[C@@H]3C(=O)NCCNC(=N)NCc1ccccc1.Cl.Cl (some centres undefined) | 0.5 µg/mL | > 128 µg/mL |  | > 128 µg/mL | 0.5 µg/mL | 1 µg/mL | > 128 µg/mL |  | 7.8 µg/mL | 0.25 µg/mL | 0.25 µg/mL | > 128 µg/mL |  | 
CCCNc1ccc([N+](=O)[O-])c2nonc12 |  |  |  |  |  |  |  |  |  |  |  |  | Active | Drug uptake [3]: Active
Cl.Cl.N=C(N)NCCNC(=O)[C@@H]1[C@@H]2C[C@@H]([C@@H](OCc3ccc(C(F)(F)F)cc3)[C@H]2OCc2ccc(C(F)(F)F)cc2)[C@H]1C(=O)NCCNC(=N)N |  |  |  |  |  |  |  |  |  |  |  |  |  | MIC (Escherichia coli [14]): 8 µg/mL; MIC (Staphylococcus aureus [15]): 8 µg/mL; MIC (Pseudomonas aeruginosa [16]): 8 µg/mL
CCCCCCCC1O[C@@H]2[C@@H]3C[C@H]([C@@H]2O1)[C@@H](C(=O)NCCNC(=O)c1ccc(C(=O)NC(=N)N)[nH]1)[C@@H]3C(=O)NCCNC(=O)c1ccc(C(=O)NC(=N)N)[nH]1.Cl.Cl (some centres undefined) | > 128 µg/mL | > 128 µg/mL |  | > 128 µg/mL | 128 µg/mL | > 128 µg/mL | > 128 µg/mL |  | > 100 µg/mL | > 128 µg/mL | > 128 µg/mL | > 128 µg/mL |  | 
CCCCCCCCCCCCCCCC1O[C@@H]2[C@@H]3C[C@H]([C@@H]2O1)[C@@H](C(=O)NCCNC(=N)N)[C@@H]3C(=O)NCCNC(=N)N.Cl.Cl (some centres undefined) |  |  |  |  |  |  |  |  |  |  |  |  |  | MIC (Staphylococcus aureus [15]): 1 µg/mL
Cl.Cl.N=C(N)NCCNC(=O)[C@@H]1[C@@H]2C[C@@H]([C@H]3OC(CCCCCCCCCCCNc4ccc([N+](=O)[O-])c5nonc45)O[C@@H]23)[C@H]1C(=O)NCCNC(=N)N (some centres undefined) | 4 µg/mL | > 32 µg/mL | 4 µg/mL | 32 µg/mL | 0.5 µg/mL | 1 µg/mL | 32 µg/mL | 16 µg/mL | > 50 µg/mL | 1 µg/mL | 1 µg/mL | 8 µg/mL | Active | Drug uptake [3]: Active; zone of inhibition at 50 µg/disc (Klebsiella pneumoniae [17]): 8.5 mm; Drug uptake [5]: Active; zone of inhibition at 50 µg/disc (Pseudomonas aeruginosa [18]): 9 mm; Drug uptake [9]: Active; zone of inhibition at 50 µg/disc (Staphylococcus aureus [19]): 9 mm
Cl.Cl.Cl.N=C(N)NCCNC(=O)[C@@H]1[C@@H]2C[C@@H]([C@H]3OC(CCCCCCCCCCCN)O[C@@H]23)[C@H]1C(=O)NCCNC(=N)N (some centres undefined) | 8 µg/mL | > 32 µg/mL |  | > 32 µg/mL | 8 µg/mL | 8 µg/mL | > 32 µg/mL |  | > 50 µg/mL | 16 µg/mL | 16 µg/mL | > 32 µg/mL |  | zone of inhibition at 50 µg/disc (Klebsiella pneumoniae [17]): 14.5 mm; zone of inhibition at 50 µg/disc (Pseudomonas aeruginosa [18]): 12 mm; zone of inhibition at 50 µg/disc (Staphylococcus aureus [19]): 14 mm; zone of inhibition at 50 µg/disc (Acinetobacter baumannii [20]): 12 mm
CCCCCCCC1O[C@@H]2[C@@H]3C[C@H]([C@@H]2O1)[C@@H](C(=O)NCCNC(=N)NCc1ccccc1)[C@@H]3C(=O)NCCNC(=N)NCc1ccccc1.Cl.Cl (some centres undefined) | 2 µg/mL | > 32 µg/mL | 2 µg/mL | > 32 µg/mL | 1 µg/mL | 2 µg/mL | 32 µg/mL | 128 µg/mL | > 50 µg/mL | 2 µg/mL | 1 µg/mL | 8 µg/mL |  | zone of inhibition at 50 µg/disc (Klebsiella pneumoniae [17]): 15 mm; zone of inhibition at 50 µg/disc (Pseudomonas aeruginosa [18]): 13 mm; zone of inhibition at 50 µg/disc (Staphylococcus aureus [19]): 17 mm; zone of inhibition at 50 µg/disc (Acinetobacter baumannii [20]): 10 mm; zone of inhibition at 50 µg/disc (Enterococcus faecium): 18 mm
OC(Cn1cncn1)(Cn1cncn1)c1ccc(F)cc1F [FLUCONAZOLE] |  |  | 8 µg/mL (≈ 26.1 µM) |  |  |  |  | 1 µg/mL (≈ 3.27 µM) |  |  |  |  |  | 
CC/C(=C(\c1ccccc1)c1ccc(OCCN(C)C)cc1)c1ccccc1 [TAMOXIFEN] |  |  |  |  |  |  |  |  | 13 µg/mL (≈ 35 µM) |  |  |  |  | 
CN[C@H](CC(C)C)C(=O)N[C@H]1C(=O)N[C@@H](CC(N)=O)C(=O)N[C@H]2C(=O)N[C@H]3C(=O)N[C@H](C(=O)N[C@H](C(=O)O)c4cc(O)cc(O)c4-c4cc3ccc4O)[C@H](O)c3ccc(c(Cl)c3)Oc3cc2cc(c3O[C@@H]2O[C@H](CO)[C@@H](O)[C@H](O)[C@H]2O[C@H]2C[C@](C)(N)[C@H](O)[C@H](C)O2)Oc2ccc(cc2Cl)[C@H]1O [VANCOMYCIN] |  |  |  |  | > 64 µg/mL | 1 µg/mL (≈ 0.69 µM) |  |  |  |  |  |  |  | 
